Results: ChEMBL document CHEMBL1914459 (Bioorg Med Chem Lett, 2011)
Calls of active or inactive are those of the source. The calls are words filed in the database; no cut-off is given here.

Tests used:
[1] = biological target: T1, Prostaglandin D2 receptor 2 (Homo sapiens, UniProt Q9Y5Y4); experiment: Displacement of [3H]PGD2 from human CRTH2 receptor
T1 sequence (Q9Y5Y4 whole entry): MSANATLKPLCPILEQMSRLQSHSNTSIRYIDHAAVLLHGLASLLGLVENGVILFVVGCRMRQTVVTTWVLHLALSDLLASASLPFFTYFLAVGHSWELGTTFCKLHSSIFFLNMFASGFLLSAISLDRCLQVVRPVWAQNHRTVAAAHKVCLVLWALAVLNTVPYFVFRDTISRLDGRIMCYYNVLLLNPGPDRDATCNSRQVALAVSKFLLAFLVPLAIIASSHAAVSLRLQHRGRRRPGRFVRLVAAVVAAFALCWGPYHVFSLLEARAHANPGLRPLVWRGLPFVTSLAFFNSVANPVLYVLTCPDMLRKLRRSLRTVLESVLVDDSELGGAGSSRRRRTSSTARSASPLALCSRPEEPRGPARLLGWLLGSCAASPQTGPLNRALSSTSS
Procedure, shortened: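 Radioligand binding with ³H-PGD₂ as the labelled ligand; IC₅₀ reported as mean of n >2 measurements.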

[2] = Inhibition of human recombinant aldose reductase 2 after 15 mins by spectrophotometry analysis
[3] = Intrinsic clearance in rat hepatocytes assessed as per 1 x 10^6 cells
[4] = biological target: Cytochrome P450 2C9 (Homo sapiens, UniProt P11712); experiment: Inhibition of CYP2C9; format: ADME
[5] = biological target: T2, Cytochrome P450 1A2 (Homo sapiens, UniProt P05177); experiment: Inhibition of CYP1A2; format: ADME
T2 sequence (P05177 whole entry): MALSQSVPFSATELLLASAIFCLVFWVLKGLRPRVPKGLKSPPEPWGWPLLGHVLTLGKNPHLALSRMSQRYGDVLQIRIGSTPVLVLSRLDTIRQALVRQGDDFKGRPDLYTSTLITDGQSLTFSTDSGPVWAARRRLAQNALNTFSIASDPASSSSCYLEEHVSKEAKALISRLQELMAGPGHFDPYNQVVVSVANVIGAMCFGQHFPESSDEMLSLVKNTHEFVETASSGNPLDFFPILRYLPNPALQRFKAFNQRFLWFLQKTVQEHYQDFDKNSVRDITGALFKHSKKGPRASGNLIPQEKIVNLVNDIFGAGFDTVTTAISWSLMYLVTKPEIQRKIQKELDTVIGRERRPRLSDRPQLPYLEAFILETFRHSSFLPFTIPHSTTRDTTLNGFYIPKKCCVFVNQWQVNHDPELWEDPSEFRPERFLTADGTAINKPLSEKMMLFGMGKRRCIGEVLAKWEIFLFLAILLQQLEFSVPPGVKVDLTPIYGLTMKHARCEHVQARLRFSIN

[6] = biological target: Cytochrome P450 2D6 (Homo sapiens, UniProt P10635); experiment: Inhibition of CYP2D6; format: ADME
[7] = biological target: Cytochrome P450 3A4 (Homo sapiens, UniProt P08684); experiment: Inhibition of CYP3A4; format: ADME
[8] = Lipophilicity, log D of the compound at pH 7.4; conditions: buffer
[9] = biological target: T3, Thromboxane A2 receptor (Homo sapiens) (UniProt P21731); experiment: Antagonist activity at prostanoid TP receptor assessed as inhibition of arachidonic acid-induced platelet aggregation at >/= 1 uM; format: functional
T3 sequence (whole entry): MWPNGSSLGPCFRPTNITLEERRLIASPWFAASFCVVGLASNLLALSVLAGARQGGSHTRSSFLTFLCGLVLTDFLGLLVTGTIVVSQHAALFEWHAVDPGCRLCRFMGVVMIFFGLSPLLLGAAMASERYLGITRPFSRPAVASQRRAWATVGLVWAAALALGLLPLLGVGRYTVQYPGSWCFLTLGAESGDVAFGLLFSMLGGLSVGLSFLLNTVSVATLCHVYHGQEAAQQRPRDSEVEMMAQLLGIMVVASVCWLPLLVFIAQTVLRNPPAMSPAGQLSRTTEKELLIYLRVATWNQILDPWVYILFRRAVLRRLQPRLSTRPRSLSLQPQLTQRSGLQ

[10] = Clearance in Sprague-Dawley rat at 1 mg/kg, iv; format: ADME, organism-based; design: dose 1 mg/kg, route intravenous; conditions: in vivo
[11] = Volume of distribution at steady state in Sprague-Dawley rat at 1 mg/kg, iv; format: ADME, organism-based; design: dose 1 mg/kg, route intravenous; conditions: in vivo, read-out: Vdss
[12] = Half life in Sprague-Dawley rat at 1 mg/kg, iv; format: ADME, organism-based; design: dose 1 mg/kg, route intravenous; conditions: in vivo
[13] = Oral bioavailability in Sprague-Dawley rat at 4 mg/kg; format: ADME, organism-based; conditions: in vivo
[14] = biological target: T4, Prostaglandin D2 receptor (Homo sapiens) (UniProt Q13258); experiment: Antagonist activity at prostanoid DP1 receptor; format: functional
T4 sequence (whole entry): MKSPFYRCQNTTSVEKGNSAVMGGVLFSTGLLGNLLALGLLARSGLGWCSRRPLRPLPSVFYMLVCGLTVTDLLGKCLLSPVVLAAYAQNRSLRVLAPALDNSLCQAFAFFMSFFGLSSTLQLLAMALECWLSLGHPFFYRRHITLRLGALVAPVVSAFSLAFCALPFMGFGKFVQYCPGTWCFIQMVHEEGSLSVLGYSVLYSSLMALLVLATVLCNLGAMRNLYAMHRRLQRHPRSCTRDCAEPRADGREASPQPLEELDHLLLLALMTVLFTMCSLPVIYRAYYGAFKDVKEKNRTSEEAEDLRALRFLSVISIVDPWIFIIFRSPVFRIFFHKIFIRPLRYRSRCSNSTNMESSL

[15] = biological target: Prostaglandin G/H synthase 1 (Homo sapiens) (UniProt P23219); experiment: Inhibition of COX1 assessed as inhibition of arachidonic acid-induced platelet aggregation at >/= 1 uM
[16] = biological target: T1, Prostaglandin D2 receptor 2; experiment: Antagonist activity against human CRTh2 receptor in human eosinophils assessed as inhibition of DK-PGD2-induced CD11b expression; format: functional

Chain of Cytochrome P450 3A4 (P08684 whole entry): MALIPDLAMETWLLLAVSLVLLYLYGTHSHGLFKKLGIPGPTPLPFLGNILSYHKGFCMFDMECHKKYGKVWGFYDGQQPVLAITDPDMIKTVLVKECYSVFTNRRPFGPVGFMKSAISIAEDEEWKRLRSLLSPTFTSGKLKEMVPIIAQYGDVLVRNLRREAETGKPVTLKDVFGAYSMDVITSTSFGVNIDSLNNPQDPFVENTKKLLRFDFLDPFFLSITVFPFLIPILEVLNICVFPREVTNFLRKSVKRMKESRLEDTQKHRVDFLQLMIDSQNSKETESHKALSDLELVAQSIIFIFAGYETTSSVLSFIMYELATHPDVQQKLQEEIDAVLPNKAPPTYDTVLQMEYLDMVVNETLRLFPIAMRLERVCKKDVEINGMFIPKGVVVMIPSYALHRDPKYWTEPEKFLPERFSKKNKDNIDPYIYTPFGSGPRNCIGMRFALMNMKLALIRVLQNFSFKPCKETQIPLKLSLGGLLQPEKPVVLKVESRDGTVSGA
Chain of Cytochrome P450 2D6 (P10635 whole entry): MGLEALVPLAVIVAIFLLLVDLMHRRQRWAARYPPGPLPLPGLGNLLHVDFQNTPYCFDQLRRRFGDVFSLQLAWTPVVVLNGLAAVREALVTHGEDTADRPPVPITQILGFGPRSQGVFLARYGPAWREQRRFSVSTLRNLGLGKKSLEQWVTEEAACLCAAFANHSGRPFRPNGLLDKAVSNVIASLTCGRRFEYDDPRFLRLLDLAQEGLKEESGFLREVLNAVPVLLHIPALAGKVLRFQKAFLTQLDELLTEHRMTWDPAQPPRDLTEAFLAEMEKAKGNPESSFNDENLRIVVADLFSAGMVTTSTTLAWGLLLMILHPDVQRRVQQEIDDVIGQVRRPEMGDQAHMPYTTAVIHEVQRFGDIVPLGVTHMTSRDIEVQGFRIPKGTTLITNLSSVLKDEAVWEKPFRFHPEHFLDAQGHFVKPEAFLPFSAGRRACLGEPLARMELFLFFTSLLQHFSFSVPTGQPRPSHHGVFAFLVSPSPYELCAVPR
Chain of Cytochrome P450 2C9 (P11712 whole entry): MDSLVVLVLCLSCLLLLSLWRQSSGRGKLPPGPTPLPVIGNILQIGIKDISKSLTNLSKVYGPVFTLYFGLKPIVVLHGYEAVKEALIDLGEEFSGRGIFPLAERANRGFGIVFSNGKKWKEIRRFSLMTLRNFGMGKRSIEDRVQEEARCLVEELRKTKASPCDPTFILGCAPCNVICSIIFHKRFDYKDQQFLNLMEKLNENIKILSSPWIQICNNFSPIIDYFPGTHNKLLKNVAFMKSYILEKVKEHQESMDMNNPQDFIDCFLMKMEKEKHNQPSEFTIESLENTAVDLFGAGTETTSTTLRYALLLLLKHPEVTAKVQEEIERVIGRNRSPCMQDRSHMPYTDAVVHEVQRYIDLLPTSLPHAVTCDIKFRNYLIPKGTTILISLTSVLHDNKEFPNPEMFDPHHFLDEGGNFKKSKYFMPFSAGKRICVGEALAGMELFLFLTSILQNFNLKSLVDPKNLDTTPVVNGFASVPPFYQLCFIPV
Chain of Prostaglandin G/H synthase 1 (Homo sapiens) (P23219 whole entry): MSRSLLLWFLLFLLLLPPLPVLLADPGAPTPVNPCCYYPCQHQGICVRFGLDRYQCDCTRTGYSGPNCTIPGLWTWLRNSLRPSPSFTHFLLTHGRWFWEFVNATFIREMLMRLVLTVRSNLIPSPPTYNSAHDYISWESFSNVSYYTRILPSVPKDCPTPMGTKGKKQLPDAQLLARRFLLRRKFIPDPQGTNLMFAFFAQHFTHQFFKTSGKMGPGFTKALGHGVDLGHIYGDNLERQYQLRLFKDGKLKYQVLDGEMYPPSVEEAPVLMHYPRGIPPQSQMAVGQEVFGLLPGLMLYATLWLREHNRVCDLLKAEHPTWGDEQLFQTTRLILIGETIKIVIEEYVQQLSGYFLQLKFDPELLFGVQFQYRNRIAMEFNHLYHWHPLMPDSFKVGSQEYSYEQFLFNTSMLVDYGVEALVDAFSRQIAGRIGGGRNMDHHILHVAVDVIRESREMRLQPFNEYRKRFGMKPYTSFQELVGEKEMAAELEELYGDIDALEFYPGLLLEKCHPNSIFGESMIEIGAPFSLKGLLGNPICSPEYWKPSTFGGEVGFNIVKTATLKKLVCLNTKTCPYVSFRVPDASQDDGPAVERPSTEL

With `CC(=O)Nc1cccc2c1c(Sc1ccc(Cl)cc1)c(C)n2CC(=O)O` [AZD1981] as the compound, how does the IC50 [1] read?
The IC50 was 0.0043 µM.

What about the IC50 [2] of the same compound?
The IC50 was 2.51 µM.

And the hepatocyte CLint [3]?
The hepatocyte CLint was 1 µL/min/1e6 cells.

What about the IC50 [4] of the same compound?
Its IC50 is over 10 µM.

What about the IC50 [5] of the same compound?
Its IC50 is over 10 µM.

What about the IC50 [6] of the same compound?
The IC50 was over 10 µM.

What about the IC50 [7] of the same compound?
The IC50 was over 10 µM.

And the logD [8]?
Its logD is -0.2.

What about the inhibition [9] of the same compound?
The inhibition was “inactive”.

And the clearance [10]?
The clearance was 4 mL/min/kg.

And the Vd [11]?
Its Vd is 0.5 L/kg.

And the half-life [12]?
Its half-life is 1.9 h.

What about the bioavailability [13] of the same compound?
Its bioavailability is 63%.

And the Activity [14]?
Its Activity is “inactive”.

What about the inhibition [15] of the same compound?
Its inhibition is “inactive”.

What about the IC50 [16] of the same compound?
Its IC50 is 0.01 µM.
